These results are taken from article PMC5766731 (Clinical Pharmacokinetics, 2017).

The nature of series [1]: Part I urinary recovery of ZYAN1. The series is classed as in vivo, human. The conditions noted are these: for Amount recovered [mean ± SD] / Percentage recovered [mean ± SD]: urine, part I. The gist of the method:
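Urine collected pre-dose and over 0–12, 12–24, 24–36 and 36–48 h: after the single dose (10–300 mg, part I) or after each alternate-day dose on Days 1, 3 and 5 (part II). Total volume recorded; 5 mL aliquots stored at –80 ± 10 °C. Acetonitrile precipitation and LC-MS/MS with analog internal standard, urine calibration 2–5000 ng/mL, LLOQ 2 ng/mL. Amount and percentage of dose recovered calculated.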

The next series has as its system hemoglobin levels. The conditions noted are these: cited from earlier work.
Another series deals with cytochrome P450 (CYP). The note with it: cited from earlier work.

SMILES strings stand for the structures.

Consider `O=C(O)CNC(=O)c1c(O)c2ccccc2n(OCC2CC2)c1=O` [ZYAN1], for which the “urinary excretion of intact ZYAN1, average” value in series [1] (healthy subjects) was 36%. Moreover, the “Amount recovered [mean ± SD]” value in series [1] (single oral dose 10 mg) stood at 3.63 ± 1.02 mg; in series [1] (single oral dose 25 mg), 9.45 ± 1.76 mg; in series [1] (single oral dose 50 mg), 18.99 ± 3.36 mg; in series [1] (single oral dose 100 mg), 41.13 ± 12.06 mg; in series [1] (single oral dose 150 mg), 56.23 ± 17.26 mg; in series [1] (single oral dose 200 mg) it was 62.83 ± 18.11 mg. Further, the “Amount recovered [mean ± SD]” value in series [1] (single oral dose 300 mg) is 82.66 ± 39.25 mg. Besides, the “Percentage recovered [mean ± SD]” value in series [1] (single oral dose 10 mg) stood at 36.270 ± 10.245%; in series [1] (single oral dose 25 mg) it was 37.798 ± 7.059%; in series [1] (single oral dose 50 mg) it was 37.995 ± 6.718%; in series [1] (single oral dose 100 mg) it was 41.130 ± 12.064%; in series [1] (single oral dose 150 mg), 37.485 ± 11.508%; in series [1] (single oral dose 200 mg) it was 31.417 ± 9.056%. For the same compound, in series [1] (single oral dose 300 mg), the “Percentage recovered [mean ± SD]” value was 27.555 ± 13.083%. Moreover, in the series with hemoglobin levels (alternate dosing pattern for a week), the “effective dose for inducing hematopoiesis” value is given as 15 mg/kg. The “erythropoiesis / hemoglobin levels” value in the series with hemoglobin levels (repeated dose model, nephrectomized rats and mice) was “robust increase in erythropoiesis, resulting in normalization of hemoglobin levels”. Further, the “potential for cytochrome P450 (CYP)-mediated drug–drug interactions” value in the series with cytochrome P450 (CYP) is listed as “minimal potential”.
